ChEMBL document CHEMBL2346503, “Synthesis and evaluation of novel (18)F-labeled spirocyclic piperidine derivatives as σ1 receptor ligands for positron emission tomography imaging” (J Med Chem, 2013)

Key:
[1] = system: Liver; experiment: Metabolic stability in ICR mouse liver assessed as retention time at 18.5 MBq, iv by HPLC analysis; type: ADME, organism-based; conditions: in vivo
Outline: (§1)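 Male ICR mice given radiotracer iv (18.5 MBq, 0.2 mL), killed at 30 min. Brain and liver were homogenized in ice-cold PBS (0.01 M, pH 7.4) and extracted with ice-cold MeCN. Supernatants were filtered, concentrated and analysed by radio-HPLC on a C18 column, acetonitrile/water with 0.1% TFA (45:55), 1 mL/min.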

[2] = system: Brain; experiment: Metabolic stability in ICR mouse brain at 18.5 MBq, iv after 30 mins by HPLC analysis; type: ADME, organism-based; conditions: in vivo, 0.5 h; outline: as §1
[3] = Metabolic stability in ICR mouse liver at 18.5 MBq, iv after 30 mins by HPLC analysis; type: ADME, organism-based; conditions: read-out: Stability; outline: as §1
[4] = molecular target: Sigma non-opioid intracellular receptor 1 (Rattus norvegicus, UniProt Q9R0C9); experiment: Displacement of (+)-[3H]pentazocine from rat brain sigma1 receptor by competitive binding assay
[5] = Displacement of [3H]-1,3-di-o-tolylguanidine from rat liver sigma2 receptor by competitive binding assay
Outline: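 Rat liver homogenate as the σ2 source, with [3H]DTG as radioligand plus 10 μM dextrallorphan to mask σ1 sites, in a competition format. Ki values are mean ± SD of three experiments, each run in triplicate.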

[6] = species on record: Rattus norvegicus; experiment: Selectivity ratio of Ki for rat liver sigma2 receptor to rat brain sigma1 receptor
Outline: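 Competition binding used rat brain homogenates for σ1 with (+)-[³H]pentazocine. Rat liver homogenates were used for σ2 with [³H]DTG, in the presence of 10 μM dextrallorphan to mask σ1 sites. Ki values are means ± SD of three experiments, each in triplicate. Selectivity is Ki(σ2)/Ki(σ1).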

[7] = molecular target: T1, Sigma non-opioid intracellular receptor 1 (Homo sapiens, UniProt Q99720); experiment: Binding affinity to human brain sigma1 receptor
[8] = species on record: Homo sapiens; experiment: Selectivity ratio of Ki for human sigma2 receptor to human sigma1 receptor
[9] = molecular target: 3-beta-hydroxysteroid-Delta(8),Delta(7)-isomerase (Homo sapiens, UniProt Q15125); experiment: Binding affinity to EBP (unknown origin)
[10] = system: Brain; experiment: Biodistribution in mouse brain after 5 mins by PET imaging analysis; type: ADME, organism-based; conditions: in vivo
[11] = system: Brain; experiment: Biodistribution in iv dosed CD1 mouse brain after 30 mins in presence of haloperidol relative to control; type: ADME, organism-based; conditions: in vivo, 0.5 h
[12] = Ratio of drug uptake from mouse brain to blood after 30 mins; type: ADME, tissue-based; conditions: brain and blood
Outline: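 Male ICR mice (n = 5 per time point) received an intravenous saline solution of the radiotracer (370 kBq, 0.1 mL). They were decapitated at 2, 30, 60 and 120 min. Brain, blood and other organs were weighed and γ-counted against diluted injectate aliquots, decay-corrected, and expressed as %ID/g of wet tissue (mean, SD). The brain/blood ratio is given at each time.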

[13] = molecular target: T1, Sigma non-opioid intracellular receptor 1; experiment: Binding affinity to sigma1 receptor (unknown origin)
Outline: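 Radioligand competition binding on rat brain homogenates using (+)-[³H]pentazocine as the competing radioligand. Ki values are means ± SD of three experiments, each performed in triplicate.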

[14] = Binding affinity to sigma2 receptor (unknown origin); design: species or system Homo sapiens
[15] = system: Liver microsomes; experiment: Metabolic stability in rat liver microsomes assessed as retention time by UPLC-MS analysis in presence of beta-NADP; type: ADME, Microsome
Outline: (§2)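 Rat liver microsomes (2 mg protein/mL) with 100 μM compound and an NADPH-generating system (2 mM β-NADPH, 20 mM glucose 6-phosphate, 2 U G6PDH, 12 mM MgCl₂) in 0.05 M Tris-HCl pH 7.4. Preincubated 3 min, then run 30 min at 37 °C and stopped with ice-cold methanol. Supernatant analysed by UPLC-ESI(+)-MS against compound-free blanks.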

[16] = molecular target: Vesicular acetylcholine transporter (Rattus norvegicus, UniProt Q62666); experiment: Displacement of (-)-[3H]-vesamicol from rat VAChT transfected in rat PC12 cells after 120 mins by competitive binding assay; type: cell-based, PC-12
Outline: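 Membrane homogenates from PC12 cells stably expressing rat VAChT, with 1 nM (−)-[3H]vesamicol, test ligand at 10⁻¹¹–10⁻⁵ M, in 50 mM Tris-HCl pH 7.4, 120 min at room temperature. Nonspecific binding was defined with 10 μM (−)-vesamicol. Ki from Cheng–Prusoff; mean of two experiments, each in triplicate.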

[17] = system: Liver microsomes; experiment: Metabolic stability in rat liver microsomes assessed as retention time at 100 uM by UPLC-MS analysis in presence of beta-NADPH; type: ADME, Microsome; outline: as §2
[18] = Lipophilicity, log D of the compound at pH 7.4; type: physicochemical; conditions: buffer
Outline: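 Shake flask: radiotracer (370 kBq) in 3 mL 1-octanol plus 3 mL 0.05 M sodium phosphate buffer pH 7.4, vortexed 3 min at room temperature, then centrifuged. Both phases were gamma-counted and log D = log(cpm/mL octanol ÷ cpm/mL buffer). The octanol layer was repartitioned until values were consistent. Triplicate, repeated three times.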

[19] = system: Brain; experiment: Biodistribution in iv dosed CD1 mouse brain after 15 mins by PET imaging analysis; type: ADME, organism-based; conditions: in vivo, 0.25 h
[20] = Ratio of drug uptake from […] mouse brain to blood after 120 mins; type: ADME, tissue-based; conditions: brain and blood
Outline: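 Male ICR mice (n = 5 per time point) received [18F]tracer (370 kBq, 0.1 mL saline) iv and were decapitated at 2, 30, 60 and 120 min. Brain and blood were weighed and gamma-counted, decay-corrected and expressed as %ID/g against diluted injectate. The brain/blood ratio was taken from these %ID/g values.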

[21] = system: Brain; experiment: Biodistribution in mouse brain after 60 mins in presence of haloperidol relative to control; type: ADME, organism-based; conditions: in vivo, 1 h
Outline: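 Male ICR mice (n = 5 per group) got saline (0.1 mL) or haloperidol (0.1 mL, 1.0 mg/kg) via tail vein 5 min before iv [18F]tracer (370 kBq, 0.1 mL, saline). Killed by decapitation at 60 min. Brain was weighed and gamma-counted with decay correction, giving %ID/g against diluted injectate. Control vs blocking compared by two-tailed independent Student's t test.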

Chain of Sigma non-opioid intracellular receptor 1 (Rattus norvegicus, UniProt Q9R0C9) (Q9R0C9 whole entry): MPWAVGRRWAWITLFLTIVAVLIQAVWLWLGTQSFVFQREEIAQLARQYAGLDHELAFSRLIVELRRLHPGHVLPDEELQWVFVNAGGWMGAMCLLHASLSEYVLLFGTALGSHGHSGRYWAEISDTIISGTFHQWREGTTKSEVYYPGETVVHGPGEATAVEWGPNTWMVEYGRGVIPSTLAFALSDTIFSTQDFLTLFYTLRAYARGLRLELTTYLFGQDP
T1 sequence (Q99720 whole entry): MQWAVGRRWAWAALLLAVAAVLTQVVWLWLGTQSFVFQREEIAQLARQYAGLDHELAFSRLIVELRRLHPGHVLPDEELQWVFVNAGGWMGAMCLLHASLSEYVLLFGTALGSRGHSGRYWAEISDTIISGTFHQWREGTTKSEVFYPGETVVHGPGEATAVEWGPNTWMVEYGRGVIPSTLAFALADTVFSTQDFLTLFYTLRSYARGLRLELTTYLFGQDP
Chain of 3-beta-hydroxysteroid-Delta(8),Delta(7)-isomerase (Q15125 whole entry): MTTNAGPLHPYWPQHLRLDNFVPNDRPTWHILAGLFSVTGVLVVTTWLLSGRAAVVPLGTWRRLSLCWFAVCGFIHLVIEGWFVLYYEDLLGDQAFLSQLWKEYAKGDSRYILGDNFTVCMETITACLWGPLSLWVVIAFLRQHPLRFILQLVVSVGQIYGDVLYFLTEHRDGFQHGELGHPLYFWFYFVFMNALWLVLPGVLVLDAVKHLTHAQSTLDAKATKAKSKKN
Chain of Vesicular acetylcholine transporter (Q62666 whole entry): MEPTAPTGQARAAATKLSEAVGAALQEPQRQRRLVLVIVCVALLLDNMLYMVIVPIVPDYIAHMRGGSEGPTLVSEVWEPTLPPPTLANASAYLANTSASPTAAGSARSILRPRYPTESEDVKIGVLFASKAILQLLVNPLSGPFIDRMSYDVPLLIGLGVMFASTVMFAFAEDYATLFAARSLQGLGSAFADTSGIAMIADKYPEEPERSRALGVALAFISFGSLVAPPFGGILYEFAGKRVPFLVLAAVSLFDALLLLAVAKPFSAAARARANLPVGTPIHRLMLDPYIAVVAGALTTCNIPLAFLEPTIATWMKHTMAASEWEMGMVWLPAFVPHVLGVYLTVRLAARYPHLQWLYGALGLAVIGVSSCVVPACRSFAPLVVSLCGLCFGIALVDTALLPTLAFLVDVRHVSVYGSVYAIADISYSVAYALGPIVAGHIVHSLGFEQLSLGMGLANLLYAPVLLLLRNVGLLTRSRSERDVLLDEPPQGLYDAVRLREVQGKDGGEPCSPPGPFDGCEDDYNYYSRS

Compound	Ki [4]	Ki [5]	Ratio Ki [6]	also measured
OCc1ccccc1C1(O)CCN(Cc2ccc(OCC[18F])cc2)CC1				Retention_time [1]: 4.68 min; Stability [2]: Unstable; remaining at 0.5 h [3]: 26.9%
N#Cc1ccc(OCC2CCN(C/C=C/[123I])CC2)cc1				Ki [7]: 0.00067 µM
N#Cc1ccc(OCC2CCN(CCCF)CC2)cc1				Ratio Ki ([8]; tested as the 18F-labelled form): 33
COc1ccc(CCN2CCN(CCCc3ccccc3)CC2)cc1OC [[11C]SA4503]				Ki [9]: 0.00172 µM
O=C(CCCN1CCC(O)(c2ccc(Cl)cc2)CC1)c1ccc(F)cc1 [HALOPERIDOL]		0.0207 µM		
Fc1ccc(CN2CCC3(CC2)OCc2ccccc23)cc1	0.00058 µM	0.106 µM	182	
COc1cc(CCN2CCN(CCCc3ccccc3)CC2)ccc1O[11CH3]				Drug uptake [10]: 3.61 % ID/g; Drug uptake [11]: 60%; Kp at 0.5 h [12]: 11.6
Ic1ccc(CN2CCC3(CC2)OCc2ccccc23)cc1	0.00275 µM	0.34 µM	123	Ki [13]: 0.00275 µM; Ki [14]: 0.34 µM
OCc1ccccc1C1(O)CCN(Cc2ccc(OCCF)cc2)CC1				Retention_time [15]: 1.42 min
Oc1ccc(CN2CCC3(CC2)OCc2ccccc23)cc1				Retention_time [15]: 1.74 min
N#Cc1ccc(OCC2CCN(C/C=C/I)CC2)cc1				Ratio Ki ([8]; tested as the 123I-labelled form): 58
[125I]c1ccc(CN2CCC3(CC2)OCc2ccccc23)cc1				logD [18]: 3.06; Drug uptake [19]: 5.28 % ID/g
[18F]CCC1OC2(CCN(Cc3ccccc3)CC2)c2ccccc21 (centres undefined)				Drug uptake [10]: 3.88 % ID/g; Kp at 2 h [20]: 18.8; Drug uptake [21]: 62%
N#Cc1ccc(OCC2CCN(CCC[18F])CC2)cc1				Ki [7]: 0.0043 µM

The next lines start with results.

Ki [4]	Ki [5]	Ratio Ki [6]	Compound	also measured
0.0017 µM	0.276 µM	162	COc1ccc(CN2CCC3(CC2)OCc2ccccc23)cc1	
0.0529 µM	0.86 µM	16	FCCOCCOc1ccc(CN2CCC3(CC2)OCc2ccccc23)cc1	
0.0375 µM	0.592 µM	16	FCCOCCOCCOc1ccc(CN2CCC3(CC2)OCc2ccccc23)cc1	
0.00079 µM	0.277 µM	350	FCCOc1ccc(CN2CCC3(CC2)OCc2ccccc23)cc1	Ki [16]: 0.631 µM; Retention_time [17]: 1.82 min
0.0023 µM	0.327 µM	142	FCCOc1ccc(CN2CCC3(CC2)OCc2ccccc23)cn1	
